Results: ChEMBL document CHEMBL3580567 (J Med Chem, 2015)
Activity calls are given as the source filed them. The rule behind the calls is not given here.

Legend:
[1] = target: T1, Melatonin receptor type 1A (Homo sapiens, UniProt P48039); assay: Displacement of 2-[125I]-iodomelatonin from human melatonin receptor-1 transfected in CHO cell membranes after 120 mins
[2] = target: T1, Melatonin receptor type 1A; assay: Agonist activity at human melatonin receptor-1 transfected in CHO cell membranes after 1 hr by GTPgammaS binding assay; format: functional
[3] = target: T1, Melatonin receptor type 1A; assay: Agonist activity at human melatonin receptor-1 transfected in CHO cell membranes after 1 hr by GTPgammaS binding assay relative to melatonin; format: functional
Summary of the method: (§1)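 CHO membranes (20 µg/mL) stably expressing human MT1 or MT2 in 20 mM HEPES pH 7.4, 100 mM NaCl, 3 µM GDP, 3 mM MgCl2, 20 µg/mL saponin. Incubated with 0.2 nM [35S]GTPγS for 1 h at rt, then filtered. Non-specific binding defined with 10 µM GTPγS. Seven concentrations in duplicate; EC50 and Emax fitted.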

[4] = target: T2, Melatonin receptor type 1B (Homo sapiens, UniProt P49286); assay: Agonist activity at human melatonin receptor-2 transfected in CHO cell membranes after 1 hr by GTPgammaS binding assay; format: functional
T2 sequence (P49286 whole entry): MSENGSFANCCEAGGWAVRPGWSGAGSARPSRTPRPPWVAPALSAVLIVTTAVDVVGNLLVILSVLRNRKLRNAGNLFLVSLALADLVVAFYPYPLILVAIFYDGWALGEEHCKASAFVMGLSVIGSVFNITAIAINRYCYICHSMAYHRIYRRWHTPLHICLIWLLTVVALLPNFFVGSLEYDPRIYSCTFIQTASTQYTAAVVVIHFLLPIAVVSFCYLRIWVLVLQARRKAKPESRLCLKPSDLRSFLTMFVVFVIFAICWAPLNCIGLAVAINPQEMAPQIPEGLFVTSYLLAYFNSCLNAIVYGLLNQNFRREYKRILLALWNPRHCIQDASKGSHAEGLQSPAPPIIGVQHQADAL

[5] = target: T3, Melatonin receptor type 1B (Homo sapiens) (UniProt P49286); assay: Agonist activity at human melatonin receptor-2 transfected in CHO cell membranes after 1 hr by GTPgammaS binding assay relative to melatonin; format: functional; summary of the method: as §1
T3 sequence (whole entry): T2 sequence (P49286 whole entry)

[6] = (§2) Induction of primary neuronal stem cell differentiation derived from subgranular zone of dentate gyrus of Wistar rat hippocampus assessed as upregulation of TuJ1 expression at 10 uM incubated for 7 days followed by 48 hrs incubation in presence of serum and absence of EGF by DAPI staining-based fluorescence microscopic analysis in presence of melatonin receptor antagonist luzindole; format: functional; settings: Primary neuron
Summary of the method: (§3)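 Neurospheres came from the SGZ of the dentate gyrus of adult male Wistar rats (8-12 weeks). They were grown in DMEM/F12 with 10 ng/mL EGF, 10 ng/mL FGF and B27. After 3 days, cultures were treated with compounds for 7 days. They were then plated on poly-L-lysine coverslips for 48 h with serum and without growth factors. Cells were immunostained for TuJ1 and MAP-2 with DAPI nuclei. Positive cells were counted by fluorescence microscopy in five NS per condition over three independent experiments. Untreated cultures gave basal values.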

[7] = as §2, with “maturation” for “differentiation”, “MAP-2” for “TuJ1”, “days” for “days followed by 48 hrs incubation in presence of serum and absence of EGF”; format: functional, tissue-based; settings: Primary neuron; summary of the method: as §3
[8] = target: Cannabinoid receptor 1 (Homo sapiens) (UniProt P21554); assay: Binding affinity to CB1 receptor (unknown origin) at 10 uM
[9] = target: Cannabinoid receptor 2 (Homo sapiens) (UniProt P34972); assay: Binding affinity to CB2 receptor (unknown origin) at 10 uM
[10] = target: T4, 5-hydroxytryptamine receptor 1A (Homo sapiens) (UniProt P08908); assay: Binding affinity to 5HT-1A receptor (unknown origin) at 10 uM
T4 sequence (whole entry): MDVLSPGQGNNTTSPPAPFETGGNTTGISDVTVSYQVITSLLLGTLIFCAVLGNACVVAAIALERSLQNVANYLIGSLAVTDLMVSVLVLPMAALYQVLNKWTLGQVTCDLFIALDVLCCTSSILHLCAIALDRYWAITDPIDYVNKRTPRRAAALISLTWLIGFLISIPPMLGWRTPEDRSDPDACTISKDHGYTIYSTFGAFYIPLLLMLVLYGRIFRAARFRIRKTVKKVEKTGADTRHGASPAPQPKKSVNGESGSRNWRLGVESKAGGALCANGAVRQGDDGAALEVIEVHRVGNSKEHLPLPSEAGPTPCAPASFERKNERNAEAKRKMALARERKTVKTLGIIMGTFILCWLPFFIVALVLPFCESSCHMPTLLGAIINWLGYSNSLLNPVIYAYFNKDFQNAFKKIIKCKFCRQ

[11] = target: T5, 5-hydroxytryptamine receptor 2C (Homo sapiens) (UniProt P28335); assay: Binding affinity to 5HT-2C receptor (unknown origin) at 10 uM
T5 sequence (whole entry): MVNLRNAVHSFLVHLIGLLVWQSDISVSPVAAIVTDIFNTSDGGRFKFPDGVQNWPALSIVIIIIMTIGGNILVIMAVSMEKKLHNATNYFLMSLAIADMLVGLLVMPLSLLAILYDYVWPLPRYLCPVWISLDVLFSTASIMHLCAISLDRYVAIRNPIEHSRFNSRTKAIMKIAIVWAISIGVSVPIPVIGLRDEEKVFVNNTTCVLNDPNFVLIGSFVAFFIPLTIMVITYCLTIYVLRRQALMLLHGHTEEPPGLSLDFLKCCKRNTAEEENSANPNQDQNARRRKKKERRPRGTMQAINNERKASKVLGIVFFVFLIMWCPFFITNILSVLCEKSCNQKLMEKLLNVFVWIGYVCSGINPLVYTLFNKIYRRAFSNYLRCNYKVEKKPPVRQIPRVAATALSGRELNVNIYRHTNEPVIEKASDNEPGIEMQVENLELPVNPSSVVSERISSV

[12] = target: Sodium-dependent serotonin transporter (Homo sapiens) (UniProt P31645); assay: Binding affinity to SERT (unknown origin) at 10 uM
[13] = target: T6, Peroxisome proliferator-activated receptor gamma (Homo sapiens) (UniProt P37231); assay: Binding affinity to PPARgamma (unknown origin) at 10 uM
T6 sequence (whole entry): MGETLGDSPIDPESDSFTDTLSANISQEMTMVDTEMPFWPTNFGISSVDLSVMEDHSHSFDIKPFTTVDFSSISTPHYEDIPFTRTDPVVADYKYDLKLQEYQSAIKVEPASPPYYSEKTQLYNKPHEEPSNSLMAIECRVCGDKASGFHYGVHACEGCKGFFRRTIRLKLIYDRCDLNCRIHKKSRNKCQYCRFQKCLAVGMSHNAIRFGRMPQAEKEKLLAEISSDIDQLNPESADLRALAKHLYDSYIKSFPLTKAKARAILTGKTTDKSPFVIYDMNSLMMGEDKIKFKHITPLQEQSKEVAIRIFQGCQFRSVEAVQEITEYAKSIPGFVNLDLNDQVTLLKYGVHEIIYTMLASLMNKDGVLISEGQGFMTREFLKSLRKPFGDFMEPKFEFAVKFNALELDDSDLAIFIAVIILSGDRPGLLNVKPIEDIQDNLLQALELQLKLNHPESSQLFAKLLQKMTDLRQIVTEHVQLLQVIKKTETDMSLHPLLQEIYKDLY

[14] = target: T3, Melatonin receptor type 1B (Homo sapiens); assay: Agonist activity at human recombinant melatonin receptor-2 expressed in CHO cells assessed as decrease of cAMP level after 10 mins by HTRF assay relative to melatonin; format: functional, cell-based

T1 sequence (P48039 whole entry): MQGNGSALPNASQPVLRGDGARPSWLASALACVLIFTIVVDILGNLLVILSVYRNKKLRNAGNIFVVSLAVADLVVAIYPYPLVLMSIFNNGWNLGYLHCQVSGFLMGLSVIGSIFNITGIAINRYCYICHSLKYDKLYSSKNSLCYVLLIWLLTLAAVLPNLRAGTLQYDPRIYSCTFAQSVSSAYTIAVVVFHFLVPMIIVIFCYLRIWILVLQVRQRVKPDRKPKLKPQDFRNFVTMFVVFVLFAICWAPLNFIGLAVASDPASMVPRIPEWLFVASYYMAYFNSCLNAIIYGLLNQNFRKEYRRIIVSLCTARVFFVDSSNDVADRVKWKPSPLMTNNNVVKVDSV
Cannabinoid receptor 1 (Homo sapiens), sequence (P21554 whole entry): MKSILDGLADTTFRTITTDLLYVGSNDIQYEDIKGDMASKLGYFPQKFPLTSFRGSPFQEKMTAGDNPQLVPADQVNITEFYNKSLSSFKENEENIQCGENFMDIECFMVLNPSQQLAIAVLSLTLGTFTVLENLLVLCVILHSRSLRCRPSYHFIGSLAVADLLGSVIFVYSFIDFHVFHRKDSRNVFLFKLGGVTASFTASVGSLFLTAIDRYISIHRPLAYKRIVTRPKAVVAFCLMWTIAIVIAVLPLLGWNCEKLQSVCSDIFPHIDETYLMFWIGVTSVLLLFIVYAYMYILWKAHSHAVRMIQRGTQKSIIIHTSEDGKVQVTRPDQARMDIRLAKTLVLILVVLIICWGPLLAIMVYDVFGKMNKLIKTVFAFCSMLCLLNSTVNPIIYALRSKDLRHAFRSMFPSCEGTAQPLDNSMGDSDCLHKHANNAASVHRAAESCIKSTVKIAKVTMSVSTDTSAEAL
Sodium-dependent serotonin transporter (Homo sapiens), sequence (P31645 whole entry, looked up): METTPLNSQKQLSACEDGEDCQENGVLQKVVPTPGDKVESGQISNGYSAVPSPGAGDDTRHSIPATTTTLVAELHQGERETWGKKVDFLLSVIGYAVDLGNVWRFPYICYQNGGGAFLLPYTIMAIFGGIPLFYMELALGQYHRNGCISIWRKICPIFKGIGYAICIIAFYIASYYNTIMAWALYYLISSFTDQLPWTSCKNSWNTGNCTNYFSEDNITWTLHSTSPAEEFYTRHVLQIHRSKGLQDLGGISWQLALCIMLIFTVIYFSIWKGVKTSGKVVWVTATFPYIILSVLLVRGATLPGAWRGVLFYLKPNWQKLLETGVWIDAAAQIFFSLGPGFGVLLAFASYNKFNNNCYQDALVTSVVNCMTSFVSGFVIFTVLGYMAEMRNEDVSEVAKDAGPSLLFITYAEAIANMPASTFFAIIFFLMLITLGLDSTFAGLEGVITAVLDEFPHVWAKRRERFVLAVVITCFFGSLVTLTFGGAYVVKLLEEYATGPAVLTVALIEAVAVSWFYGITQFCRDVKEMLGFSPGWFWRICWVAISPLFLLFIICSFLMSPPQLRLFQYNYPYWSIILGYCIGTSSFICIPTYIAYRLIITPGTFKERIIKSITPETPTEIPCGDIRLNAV
Cannabinoid receptor 2 (Homo sapiens), sequence (P34972 whole entry): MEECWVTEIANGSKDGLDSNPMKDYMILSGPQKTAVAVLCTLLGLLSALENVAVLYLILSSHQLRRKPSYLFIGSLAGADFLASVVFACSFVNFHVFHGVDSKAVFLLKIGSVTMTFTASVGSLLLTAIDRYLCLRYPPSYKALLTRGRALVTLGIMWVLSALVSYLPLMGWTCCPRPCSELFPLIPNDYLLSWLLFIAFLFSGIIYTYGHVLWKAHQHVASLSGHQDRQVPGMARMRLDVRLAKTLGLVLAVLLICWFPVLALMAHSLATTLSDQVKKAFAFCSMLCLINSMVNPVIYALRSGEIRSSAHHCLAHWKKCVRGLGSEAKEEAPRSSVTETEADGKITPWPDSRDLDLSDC

Ki [1]: 709 nM
EC50 [2]: 961 nM
Emax [3]: 19%
EC50 [4]: 881 nM
Emax [5]: 32%
Activity [8]: inactive
Activity [9]: inactive
Activity [10]: inactive
Activity [11]: inactive
Activity [12]: inactive
Activity [13]: inactive
Emax [14]: 92%
Compound: COc1ccc2[nH]cc(CCc3nnc(C)o3)c2c1
Activity [6]: inactive
Activity [7]: inactive
